SMARCA2 activ: activators of SMARCA2 function | MG213 cells, MMTV-luciferase reporter, dexamethasone, overnight | activation, % at 9.1 µM | actives 1% (n = 370,000) | AID 652017; in the data active = activation above about 7.8%;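 note: 0% = vehicle wells and 100% = reference activator wells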
JMJD2C inh: inhibitors of human GASC-1 (JMJD2C) demethylase. inhibition, % at 2.35 µM. actives 0.069% (n = 330,000). Q9H3R0. GST-JMJD2C(1-420) H3K9me3 demethylation, DELFIA europium;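 active = more than half of a compound's replicate wells show inhibition beyond 50%, single wells judged on their own value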;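 note: signal counts dimethyl H3K9 product captured on neutravidin plate; 0% = median of DMSO wells and 100% = 0.3 times that DMSO median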
Target sequence (Q9H3R0 1-420 limits assumed): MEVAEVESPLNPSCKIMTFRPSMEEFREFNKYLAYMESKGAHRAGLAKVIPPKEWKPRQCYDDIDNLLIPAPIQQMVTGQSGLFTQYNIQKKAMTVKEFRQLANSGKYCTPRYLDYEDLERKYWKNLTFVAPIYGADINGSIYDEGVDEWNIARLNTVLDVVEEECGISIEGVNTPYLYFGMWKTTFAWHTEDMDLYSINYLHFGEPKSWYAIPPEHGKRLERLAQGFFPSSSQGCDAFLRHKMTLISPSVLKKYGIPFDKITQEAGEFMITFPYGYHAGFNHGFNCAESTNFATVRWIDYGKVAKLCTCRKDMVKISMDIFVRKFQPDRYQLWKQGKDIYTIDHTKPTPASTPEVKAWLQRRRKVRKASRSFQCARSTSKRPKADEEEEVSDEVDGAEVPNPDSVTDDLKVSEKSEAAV
NR2E3 ag-1: agonists of human nuclear receptor NR2E3. Q9Y5X4. GST-NR2E3/biotin-RetCOR TR-FRET, 1536-well. inhibition of corepressor binding, % at 4.78 µM. actives 0.12% (n = 320,000). AID 2300;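 active = percent inhibition above the cutoff of mean plus 3 SD of all tested compounds, set per screening campaign, cut at about 20% in these data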;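 note: 0% = DMSO wells and 100% = biotin wells as full block of FRET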
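Material: NR2E3–RetCOR corepressor complex / Amount: 1.35 nM GST-NR2E3 / Medium: Tris pH 7.5 / Compound: single nominal compound dose of 4.8 µM / Incubation: 5 h at 4 °C / Technique: TR-FRET, Eu(K)-anti-GST donor, streptavidin-D2 acceptor, ex 340, em 617/671 nm / Read-out basis: percent loss of FRET ratio relative to control wells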
NR2E3 ag-2: human photoreceptor-specific nuclear receptor agonism; CHO-S Gal4-NCOR/VP16-NR2E3 two-hybrid, luciferase; inhibition of corepressor binding, % at 3.98 µM; actives 0.35% (n = 360,000); AID 602229;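 active = inhibition above the mean of all tested compounds plus 3 SD, cut at about 70% in these data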;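 note: 0% = DMSO with NR2E3 transfected cells and 100% = cells lacking NR2E3 construct; higher means lower luciferase signal from less NR2E3 corepressor binding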
DAX1 inh-1: blocks DAX1 repression of SF-1 activated StAR promoter; HEK293T StAR-luciferase reporter, SF-1/DAX-1 repression relief; inhibition, % at 6.8 µM; actives 1.1% (n = 370,000);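 active = inhibition above the mean over all tested compounds plus 3 SD, cut at about 3.6% in these data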;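 note: 0% = DAX-1 cells with DMSO and 100% = cells lacking DAX-1 with DMSO; higher inhibition means more luminescence from relief of DAX-1 repression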
DAX1 inh-2: NR0B1 (DAX1) inhibition. P51843. HEK293 Gal4-DAX1 luciferase reporter, luminescence. inhibition, % at 6.75 µM. actives 0.99% (n = 340,000);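 active = inhibition above the mean over all tested compounds plus 3 SD, cut at about 4.2% in these data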;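 note: 0% = DAX1-transfected cells with DMSO and 100% = empty-vector control cells with DMSO; inhibition shows as a rise in luminescence from relieved DAX1 repression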
Target sequence (P51843 207-470 limits assumed): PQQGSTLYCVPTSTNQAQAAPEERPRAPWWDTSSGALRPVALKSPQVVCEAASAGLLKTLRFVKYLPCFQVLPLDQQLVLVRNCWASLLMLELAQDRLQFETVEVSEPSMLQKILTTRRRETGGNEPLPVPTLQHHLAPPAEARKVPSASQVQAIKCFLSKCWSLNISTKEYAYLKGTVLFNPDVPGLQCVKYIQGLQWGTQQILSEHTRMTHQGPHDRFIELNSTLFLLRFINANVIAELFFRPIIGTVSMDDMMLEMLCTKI
DAX1 conf: confirmation of human DAX1 (NR0B1) inhibitors. actives 87% (n = 2,400). inhibition, % at 6.8 µM. shares compounds with DAX1 inh-1. HEK293T StAR-promoter luciferase reporter, SF-1/DAX-1 repression;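 active = inhibition above the average of every tested compound plus 3 SD, cut at about 3.8% in these data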;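 note: 0% = DAX-1 cells with DMSO and 100% = no DAX-1 control cells with DMSO; active compounds raise luminescence by relieving repression of the StAR reporter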
SF1 AF2mut Luc: nonselective inhibitor or artifact in SF-1 mutant DAX1 counter-screen; AID 652136; inhibition, % at 6.8 µM; actives 78% (n = 2,400); shares compounds with DAX1 inh-1; HEK293 StAR-luciferase, SF-1 AF2 mutant, luminescence;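 active = inhibition above the mean of all tested compounds plus 3 SD, cut at about 3% in these data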;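 note: 0% = DAX-1 transfected cells with DMSO and 100% = cells without DAX-1 with DMSO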
SMARCA2 act conf: confirmation of SMARCA2 (BRM) function activators | MG213 cells, MMTV-luciferase with dexamethasone, luminescence, overnight; MG213 cells expressing E1A, Rb sequestered; DMSO wells 0%, reference activator 100% | shares compounds with SMARCA2 activ | activation, % at 9.1 µM | actives 30% (n = 3,500) | AID 652260;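 active = activation above its plate's cutoff, the mean activation of tested wells plus 3 SD, cut at about 7.9% in these data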
GAL4-VP16 Luc: GAL4-VP16 reporter activation counter-screen. shares compounds with SMARCA2 activ. HEK293 GAL4-VP16 pG5luc reporter, luciferase luminescence; scaled: DMSO wells 0%, SAHA wells 100%. activation, % at 9.1 µM. actives 41% (n = 3,500). AID 686939;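 active = activation above the solvent-only control well mean plus 3 SD, averaged across control plates, cut at about 5.2% in these data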
Numbers without * were called inactive; . = no result shown. Hits are enriched below; roughly 3.2% of the tested compounds scored in any of these assays.

SMILES	SMARCA2 activ	JMJD2C inh	NR2E3 ag-1	NR2E3 ag-2	DAX1 inh-1	DAX1 inh-2	DAX1 conf	SF1 AF2mut Luc	SMARCA2 act conf	GAL4-VP16 Luc
CCCOc1ccc(-c2cn3ccccc3n2)cc1	8.2*	-2.4	0.4	-151.5	8.6*	-2.1	14.4*	5.2*	6.1	9.7*
C[C@H](CO)N1C[C@H](C)[C@@H](CN(C)C(=O)NC2CCCCC2)Oc2c(NC(=O)c3ccncc3)cccc2C1=O	0.8	35.6	.	-6.0	-0.8	-1.2	.	.	.	.
CCc1ccccc1Nc1nc(N)nc(COC(=O)c2cccn2C)n1	0.2	-5.8	1.8	-31.1	2.6	0.1	.	.	.	.
Cc1ccc2nc(-c3ccc(NC(=O)CNC4CC4)cc3)sc2c1	10.9*	-30.8	.	-131.5	5.7*	3.7	14.2*	7.0*	8.5*	10.3*
O=C(O)c1cccc(N/N=C/c2cccs2)c1	11.8*	0.1	-4.1	-171.6	7.2*	-4.7	13.6*	6.3*	5.0	14.3*
Nc1c(C(=O)C2CC2)sc2nc3c(cc12)CCC3	8.5*	-12.8	0.3	-129.8	4.7*	3.3	9.8*	10.0*	13.1*	9.7*
COC(=O)[C@]12C[C@H](CC(=O)NCc3cccc4ccccc34)C(=O)N(Cc3cccc4ccccc34)C1=C[C@H](C(C)C)O[C@@H]2C1CC1	-2.0	.	.	.	-0.6	.	.	.	.	.
COc1ccc(-n2nc3cc(C)c(N)c(Br)c3n2)cc1	8.4*	-7.2	-0.5	-170.7	5.2*	3.4	10.5*	4.8*	10.6*	11.1*
Cc1cc(NS(=O)(=O)c2ccc(NC(=O)CSc3nc4sc(C)c(C)c4c(=O)n3Cc3ccco3)cc2)nc(C)n1	3.4	.	.	.	1.2	.	.	.	.	.
CCCCn1c(NC(=O)c2ccco2)c(S(=O)(=O)c2ccc(C)cc2)c2nc3ccccc3nc21	1.0	29.4	.	-17.9	-0.3	0.3	.	.	.	.
Cc1nn(-c2ccccc2)c(Cl)c1/C=N/Nc1ccc(Cl)c(C(=O)O)c1	8.9*	11.7	-3.8	-187.3	7.5*	-5.0	15.8*	7.9*	9.4*	13.6*
CCCN(CC1CC1)c1c2c(nc3ncnn13)CCCC2	-5.5	.	.	.	-0.8	.	.	.	.	.
c1ccc(C(c2nnnn2C2CCCC2)N2CCN(c3nc4ccccc4s3)CC2)cc1 (stereo not drawn)	-5.5	-14.5	1.0	-12.7	-0.7	0.5	.	.	.	.
O=C(NCc1ccc(Cl)cc1)c1ccc(CSc2nc3ccncc3[nH]2)cc1	-5.4	4.9	0.9	-24.7	-0.6	-2.3	.	.	.	.
Cc1cccc(-c2cc3nc(C)cc(C)n3n2)c1	5.3	7.5	1.9	-66.4	2.6	0.9	.	.	.	.
CCCNC(=O)C(Cc1ccc(I)cc1)NC(=O)c1ccc(C#N)cc1 (stereo not drawn)	1.3	-4.4	-1.3	12.7	0.0	0.1	.	.	.	.
COc1ccc(-n2c(SCC(=O)Nc3ccc(S(=O)(=O)Nc4nccs4)cc3)nnc2-c2cccs2)cc1	-4.6	.	.	.	-0.1	.	.	.	.	.
COc1cccc(-c2nnc(SCC(=O)OC(C)C)n2-c2ccc(Cl)cc2)c1	-0.7	.	.	.	-0.1	.	.	.	.	.
c1ccc2nc3c(ccc4ccccc43)cc2c1	14.6*	.	.	-69.0	4.5*	1.8	11.5*	10.0*	4.6	7.7*
C/C(=N\NC(N)=O)c1ccc(-n2ccnc2)cc1	-5.4	-4.0	2.1	-32.4	0.3	0.7	.	.	.	.
COC(=O)[C@]12C[C@H](CC(=O)N3CCN(C(=O)c4ccco4)CC3)C(=O)N(Cc3ccc(Cl)cc3Cl)C1=C[C@H](COCc1ccccc1)O[C@@H]2C	-3.7	.	.	.	-0.9	.	.	.	.	.
C=CCSc1nnc(NC(=O)C2=COCCO2)s1	8.0*	-7.2	0.4	-84.2	6.8*	3.2	7.1*	6.6*	8.2*	10.6*
COc1ccc(-n2nc3cc(C)c(NC(C)=O)cc3n2)cc1	8.1*	-29.4	0.1	-137.2	4.5*	0.8	8.4*	1.3	4.6	8.9*
CS(=O)(=O)Nc1ccc2c(c1)ncn2CCc1ccccc1	-1.0	8.1	-2.1	10.6	-0.2	0.6	.	.	.	.
COc1ccc(CCNC(=O)c2cccn2C)cc1	8.3*	6.9	1.3	-90.3	6.3*	4.1	7.8*	6.5*	5.2	9.7*
SMILES	SMARCA2 activ	JMJD2C inh	NR2E3 ag-1	NR2E3 ag-2	DAX1 inh-1	DAX1 inh-2	DAX1 conf	SF1 AF2mut Luc	SMARCA2 act conf	GAL4-VP16 Luc
Cc1cccc(-c2cccc3c4c([nH]c23)[C@@H]2C[C@H](N(C)C(=S)NCCc3ccccc3)[C@H]([C@H](C)O)CN2CC4)c1	-2.4	.	.	.	-0.3	.	.	.	.	.
CCc1noc(C)c1C(=O)Nc1nc2ccc(S(C)(=O)=O)cc2s1	-1.0	-0.1	-2.8	-21.0	2.4	1.1	.	.	.	.
C[C@H](O)[C@@H]1C(=O)N2CCc3c([nH]c4c(-c5ccc6c(c5)OCO6)cccc34)[C@@H]2C[C@@H]1N(C)C(=O)NC1CCCCC1	-2.9	.	.	.	-0.3	.	.	.	.	.
COC(=O)c1ccc(-c2nc(-c3cccs3)no2)cc1	10.8*	.	1.2	-66.7	6.8*	1.3	2.9	-2.4	-4.0	8.1*
Cc1nc2ccc(-c3nc4ccccc4[nH]3)cc2[nH]1	15.6*	-0.3	5.7	-83.3	5.6*	0.1	12.1*	6.4*	13.9*	12.4*
CC(C)(C)OC(=O)NCCc1ccccc1/C=C/S(=O)(=O)NC1CCCC1	-2.9	.	.	.	-2.2	.	.	.	.	.
CCc1ccc(/C=N/Nc2ncnc3nc[nH]c23)cc1	8.3*	10.4	2.1	-77.6	5.2*	-0.1	14.1*	1.0	6.0	13.0*
C=CCNc1ncnc2c1cnn2-c1ccc(Cl)cc1	11.7*	-0.8	0.1	-155.9	8.8*	1.4	15.9*	8.1*	8.3*	11.5*
CC(C)OCCCNc1ccc(N2C(=O)CCCC2=O)cc1[N+](=O)[O-]	-0.4	10.6	3.0	-28.8	-0.7	-0.9	.	.	.	.
COc1ccc(C(=O)Nc2cccc(/C(C)=N\NC(=O)c3ccoc3C)c2)cc1OC	8.4*	8.4	.	-116.8	12.5*	1.9	-1.3	-2.1	-2.9	7.9*
N=c1c2c(-c3ccccc3)c(-c3ccccc3)n(CCc3ccccc3)c2ncn1CCO	3.0	.	.	.	-1.6	.	.	.	.	.
CN(C(=O)/C=C/c1cnc2ccccc2c1)C1CCCCC1	9.9*	-14.1	4.4	-140.8	7.8*	-0.7	17.2*	9.9*	12.5*	11.4*

Screening results (PubChem)
